Data reported in ChEMBL document CHEMBL4414599, “Selective Phenylimidazole-Based Inhibitors of the Mycobacterium tuberculosis Proteasome” (J Med Chem, 2019).

Tests used:
[1] = tested on: human 20S proteasome subunit beta-5i versus Mycobacterium tuberculosis 20S open gate mutant; experiment: Selectivity index, ratio of IC50 for human 20S proteasome subunit beta-5i to IC50 for Mycobacterium tuberculosis 20S open gate mutant; type: toxicity; settings: read-out: Ratio IC50
[2] = tested on: human 20S proteasome subunit beta-5c versus Mycobacterium tuberculosis 20S open gate mutant; experiment: Selectivity index, ratio of IC50 for human 20S proteasome subunit beta-5c to IC50 for Mycobacterium tuberculosis 20S open gate mutant; type: toxicity; settings: read-out: Ratio IC50
[3] = (§1) Inhibition of Mycobacterium tuberculosis 20S open gate mutant using Suc-LLVY-AMC as substrate and measured every 30 secs for 30 mins by microtiter plate assay
Procedure, shortened: (§2)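 Mtb20S open-gate form, expressed and purified in-house, 8 nM in the enzyme solution. Buffer: 20 mM HEPES pH 7.5, 0.5 mM EDTA, 0.1 mg/mL BSA. Suc-LLVY-AMC at 100 µM final. Run at 25 °C with a three-fold inhibitor dilution series, DMSO under 0.5% final. Fluorescence 340/460 nm read every 30 s for 30 min. Rates fitted against log inhibitor concentration to give IC50; triplicate wells.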

[4] = tested on: Mycobacterium tuberculosis; experiment: as §1; procedure, shortened: as §2

Row | SMILES | selectivity ratio [1] | selectivity ratio [2] | IC50 [3] [nM] | inhibition [4]
1 | Cc1cc(C(=O)N[C@@H](CC(=O)N2CCC[C@@H]2c2ccccc2)C(=O)N[C@@H](C)c2ncc(-c3ccccc3F)[nH]2)no1 | > 12500 | > 12500 | 8 | –
2 | CC[C@@H]1CCCCN1C(=O)C[C@H](NC(=O)CCC(C)C)C(=O)N[C@@H](C)c1ncc(-c2ccc(F)cc2F)[nH]1 | – | – | 30 | –
3 | Cc1cc(C(=O)N[C@@H](CC(=O)N2CCCC[C@@H]2C)C(=O)N[C@@H](C)c2ncc(-c3ccccc3)[nH]2)no1 | – | – | 470 | –
4 | COc1ccccc1CNC(=O)[C@H](C)NC(=O)[C@H](CC(=O)N1CCC[C@@H]1c1ccccc1)NC(=O)c1cc(C)on1 | > 1500 | > 1500 | 65 | Dose-dependent effect
5 | Cc1cc(C(=O)N[C@@H](CC(=O)N2CCC[C@@H]2c2ccccc2)C(=O)N[C@@H](C)C(=O)NCc2c(F)cccc2F)no1 | 2870 | > 14300 | 7 | Dose-dependent effect
6 | Cc1cc(C(=O)N[C@@H](CC(=O)N2CCC[C@@H]2c2ccccc2)C(=O)N[C@@H](C)c2ncc(-c3ccc(F)cc3F)[nH]2)no1 | > 7700 | > 7700 | 13 | –
7 | Cc1cc(C(=O)N[C@@H](CC(=O)N2CCC[C@@H]2c2ccccc2)C(=O)N[C@@H](C)C(=O)NCc2ccc(F)cc2F)no1 | 2630 | > 33300 | 3 | Dose-dependent effect
8 | Cc1cc(C(=O)N[C@@H](CC(=O)N2CCCC[C@@H]2C)C(=O)N[C@@H](C)C(=O)NCc2ccc(F)cc2F)no1 | 3.7 | 202 | 7 | Dose-dependent effect
9 | Cc1cc(C(=O)N[C@@H](CC(=O)N2CCC[C@@H]2c2ccccc2)C(=O)N[C@@H](C)c2ncc(-c3ccccc3)[nH]2)no1 | > 4000 | > 4000 | 25 | –
